Assay results as given in PMC2756285 (Biochemistry, 2009).
pIC50: −log10 of the molar value. No end group written: not given here.

Columns and labels:
syndecan-4 = settings: cited from earlier work
[1] = cited from earlier work
syndecans = settings: membrane-associated proteoglycans; cited from earlier work
cell attachment = settings: cited from earlier work; for cell adhesion (AG73 and EF-1 together): synergetic interaction of syndecan and integrin α2β1
[2] = target: T1, rec-α5LG45 protein—heparin binding (Mus musculus, UniProt Q61001); assay: Peptide inhibition of heparin-binding to rec-α5LG45
T1 sequence (Q61001 3318-3718): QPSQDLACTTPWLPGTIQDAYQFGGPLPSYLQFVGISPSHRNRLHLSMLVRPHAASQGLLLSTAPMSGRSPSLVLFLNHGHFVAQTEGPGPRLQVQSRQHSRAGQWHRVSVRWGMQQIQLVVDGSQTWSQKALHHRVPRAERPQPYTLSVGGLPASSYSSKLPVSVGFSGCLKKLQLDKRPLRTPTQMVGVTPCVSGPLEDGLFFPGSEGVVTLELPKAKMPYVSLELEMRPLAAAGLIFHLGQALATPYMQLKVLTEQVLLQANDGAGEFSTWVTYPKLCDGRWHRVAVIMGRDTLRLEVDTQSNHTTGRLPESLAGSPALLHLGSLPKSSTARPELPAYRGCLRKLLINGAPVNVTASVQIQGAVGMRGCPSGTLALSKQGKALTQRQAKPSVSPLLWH
Outline: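 Mouse laminin α5 LG45 fused to human IgG Fc, expressed in transfected 293T cells, purified on Protein A then heparin-Sepharose. The protein (3 µg), heparin-Sepharose beads (1 mg) and varying peptide amounts were incubated for 1 h at 4 °C in 70 µL of 10 mM Tris-HCl pH 7.4 with 100 mM NaCl. Beads were washed twice. Bound protein was detected by reducing 8% SDS-PAGE and anti-human Fc Western blot with ECL. Run in triplicate.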

syndecan-1 = settings: membrane-associated proteoglycan; cited from earlier work

In the case of TLFLAHGRLVFM [A4G82], the syndecan-4-binding (syndecan-4) is given as “exhibited heparin- and syndecan-4-binding”, the heparin-binding [1] is given as “exhibited heparin- and syndecan-4-binding” and the interaction with syndecans (syndecans) is given as “interact with syndecans”. The cell attachment activity (cell attachment) was “cell attachment activity”.

Substance KMPYVSLELEMR-NH2 [A5G94, KMPYVSLELEMR] has a pIC50 [2] of 6.08.

For GLIYYVAHQNQM [AG75], the heparin-binding [1] is given as “heparin-binding”.

AGQWHRVSVRWG-NH2 [A5G81, AGQWHRVSVRWG] showed a pIC50 [2] of 5.23.

For DYATLQLQEGRLHFMFDLG [EF-1], the “cell adhesion (AG73 and EF-1 together)” value (cell attachment) is listed as “cooperate and induce cell adhesion”.

With GPLPSYLQFVGI-NH2 [A5G71, GPLPSYLQFVGI] the pIC50 [2] was 4.04.

In the case of RKRLQVQLSIRT [AG73], the heparin-binding [1] is listed as “the strongest heparin-binding peptide”, the heparin/heparan sulfate binding [1] is listed as “heparin/heparan sulfate binding” and the interaction with syndecans (syndecans) is listed as “interact with syndecans”. For the same substance, the “cell adhesion (AG73 and EF-1 together)” value (cell attachment) was “cooperate and induce cell adhesion” and the syndecan-1 binding (syndecan-1) was “binds syndecan-1”.

LVLFLNHGHFVA-NH2 [A5G77, LVLFLNHGHFVA] gave a pIC50 [2] of 5.15.

In the case of KNSFMALYLSKG [A3G75], the heparin-binding [1] is given as “heparin-binding sequence” and the interaction with syndecans (syndecans) is given as “interact with syndecans”.
